Source: ChEMBL document CHEMBL4190389, “Synthesis and activity of di- or trisubstituted N-(phenoxyalkyl)- or N-{2-[2-(phenoxy)ethoxy]ethyl}piperazine derivatives on the central nervous system” (Bioorg Med Chem Lett, 2018)
Calls of active or inactive are those of the source. The rule behind the calls is not given here.

How the values were obtained:
[1] = target: T1, Adrenergic receptor alpha-1 (Rattus norvegicus, UniProt P15823+P23944+P43140); test: Displacement of [3H]prazosin from rat cerebral cortex adrenergic receptor alpha1 by liquid scintillation counting method
T1 sequence (P15823 whole entry): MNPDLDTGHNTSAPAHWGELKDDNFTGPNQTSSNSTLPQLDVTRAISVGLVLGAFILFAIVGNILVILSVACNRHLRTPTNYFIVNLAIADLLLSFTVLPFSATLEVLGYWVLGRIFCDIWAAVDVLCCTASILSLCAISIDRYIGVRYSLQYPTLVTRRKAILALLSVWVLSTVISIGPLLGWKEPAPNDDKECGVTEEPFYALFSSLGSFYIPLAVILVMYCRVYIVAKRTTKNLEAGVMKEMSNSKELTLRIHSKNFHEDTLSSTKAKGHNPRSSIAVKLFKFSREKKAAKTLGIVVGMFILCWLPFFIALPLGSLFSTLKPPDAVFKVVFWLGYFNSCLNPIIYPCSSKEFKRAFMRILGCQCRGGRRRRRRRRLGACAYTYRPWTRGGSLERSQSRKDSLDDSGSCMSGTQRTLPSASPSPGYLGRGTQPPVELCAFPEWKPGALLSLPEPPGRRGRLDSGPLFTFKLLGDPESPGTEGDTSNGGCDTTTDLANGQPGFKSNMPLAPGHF
T1 sequence (P23944 whole entry): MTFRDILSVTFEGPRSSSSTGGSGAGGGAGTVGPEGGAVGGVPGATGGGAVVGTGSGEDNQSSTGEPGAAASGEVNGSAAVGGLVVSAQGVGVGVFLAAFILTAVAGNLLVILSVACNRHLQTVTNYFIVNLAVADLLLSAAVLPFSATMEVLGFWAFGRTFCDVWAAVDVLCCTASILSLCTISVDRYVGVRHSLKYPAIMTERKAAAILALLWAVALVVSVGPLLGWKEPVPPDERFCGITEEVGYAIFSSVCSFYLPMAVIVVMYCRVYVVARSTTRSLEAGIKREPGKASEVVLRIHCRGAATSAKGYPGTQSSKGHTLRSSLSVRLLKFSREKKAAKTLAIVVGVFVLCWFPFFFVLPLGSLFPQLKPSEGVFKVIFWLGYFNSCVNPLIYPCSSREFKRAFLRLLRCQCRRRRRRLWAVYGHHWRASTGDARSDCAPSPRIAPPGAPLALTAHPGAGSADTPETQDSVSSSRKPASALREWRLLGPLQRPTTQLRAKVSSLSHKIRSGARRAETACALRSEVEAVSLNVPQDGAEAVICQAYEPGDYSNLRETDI
T1 sequence (P43140 whole entry): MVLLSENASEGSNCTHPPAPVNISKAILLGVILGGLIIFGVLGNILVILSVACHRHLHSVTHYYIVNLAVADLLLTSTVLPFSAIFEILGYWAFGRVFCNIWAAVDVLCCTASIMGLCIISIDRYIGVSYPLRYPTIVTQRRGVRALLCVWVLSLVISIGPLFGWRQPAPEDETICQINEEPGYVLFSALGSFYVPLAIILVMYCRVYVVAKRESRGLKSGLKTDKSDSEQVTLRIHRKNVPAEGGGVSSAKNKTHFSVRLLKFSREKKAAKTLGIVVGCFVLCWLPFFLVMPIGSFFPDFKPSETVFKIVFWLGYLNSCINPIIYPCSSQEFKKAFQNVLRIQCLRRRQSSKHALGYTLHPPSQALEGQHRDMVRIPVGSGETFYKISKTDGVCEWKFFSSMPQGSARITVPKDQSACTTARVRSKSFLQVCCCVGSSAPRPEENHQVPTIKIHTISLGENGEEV

[2] = target: T2, 5-hydroxytryptamine receptor 1A (Homo sapiens, UniProt P08908); test: Binding affinity to 5-HT1A receptor (unknown origin)
T2 sequence (P08908 whole entry): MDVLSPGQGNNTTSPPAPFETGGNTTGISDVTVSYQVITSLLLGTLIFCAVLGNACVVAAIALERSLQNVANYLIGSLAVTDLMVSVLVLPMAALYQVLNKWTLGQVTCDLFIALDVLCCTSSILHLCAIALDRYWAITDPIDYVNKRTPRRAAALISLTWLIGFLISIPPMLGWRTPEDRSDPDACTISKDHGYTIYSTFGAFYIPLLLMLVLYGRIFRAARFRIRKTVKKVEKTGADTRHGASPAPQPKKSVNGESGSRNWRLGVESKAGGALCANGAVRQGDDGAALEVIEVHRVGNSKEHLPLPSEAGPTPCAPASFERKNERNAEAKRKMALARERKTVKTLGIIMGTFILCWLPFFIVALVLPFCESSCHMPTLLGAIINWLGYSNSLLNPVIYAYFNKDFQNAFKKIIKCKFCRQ

[3] = target: T2, 5-hydroxytryptamine receptor 1A; test: Displacement of [3H]8-OH-DPAT from recombinant human 5-HT1A receptor expressed in HEK293 cell membranes after 60 mins by liquid scintillation counting method
[4] = target: T3, 5-hydroxytryptamine receptor 2A (Homo sapiens, UniProt P28223); test: biochemical; type: cell-based, HEK293
[5] = target: 5-hydroxytryptamine receptor 6 (Homo sapiens, UniProt P50406); test: Displacement of [3H]LSD from recombinant human 5-HT6 receptor expressed in CHO cells cell membranes after 60 mins by liquid scintillation counting method
[6] = target: T4, 5-hydroxytryptamine receptor 7 (Homo sapiens, UniProt P34969); test: biochemical; type: cell-based, CHO
[7] = target: T5, D(2) dopamine receptor (Homo sapiens, UniProt P14416); test: Displacement of [3H]methylspiperonee from recombinant human D2 receptor expressed in HEK293 cells cell membranes after 60 mins by liquid scintillation counting method
[8] = target: T6, Alpha-1A adrenergic receptor (Homo sapiens, UniProt P35348); test: Displacement of [3H]prazosin from recombinant human alpha1 adrenoceptor expressed in CHO cell membranes after 30 mins by liquid scintillation counting method
T6 sequence (P35348 whole entry): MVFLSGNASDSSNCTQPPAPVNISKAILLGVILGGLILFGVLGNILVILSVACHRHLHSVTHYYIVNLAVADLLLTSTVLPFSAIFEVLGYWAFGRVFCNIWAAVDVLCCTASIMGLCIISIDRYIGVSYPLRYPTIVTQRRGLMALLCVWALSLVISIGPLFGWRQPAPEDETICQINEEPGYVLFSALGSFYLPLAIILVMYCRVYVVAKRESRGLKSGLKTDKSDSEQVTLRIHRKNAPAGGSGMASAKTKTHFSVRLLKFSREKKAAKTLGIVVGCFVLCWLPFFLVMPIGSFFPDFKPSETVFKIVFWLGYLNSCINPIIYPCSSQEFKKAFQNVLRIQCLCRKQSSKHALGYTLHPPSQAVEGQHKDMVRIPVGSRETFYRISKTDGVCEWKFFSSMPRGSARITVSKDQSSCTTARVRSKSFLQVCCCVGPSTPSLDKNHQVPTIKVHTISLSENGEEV

[9] = target: T7, 5-hydroxytryptamine receptor 1A (Homo sapiens) (UniProt P08908); test: Agonist activity at human 5-HT1A receptor expressed in CHO-K1 cells co-expressing Galpha16 assessed as increase in calcium mobilization measured for 30 secs by aequorin-derived luminescence assay relative to serotonin; type: functional, cell-based
T7 sequence (whole entry): T2 sequence (P08908 whole entry)

[10] = target: T7, 5-hydroxytryptamine receptor 1A (Homo sapiens); test: Antagonist activity at human 5-HT1A receptor expressed in CHO-K1 cells co-expressing Galpha16 assessed as decrease in serotonin-induced calcium mobilization preincubated for 25 mins followed by serotonin challenge measured for 30 secs by aequorin-derived luminescence assay relative to control; type: functional, cell-based
[11] = target: T7, 5-hydroxytryptamine receptor 1A (Homo sapiens); test: (§1) Antagonist activity at human 5-HT1A receptor expressed in CHO-K1 cells co-expressing Galpha16 assessed as decrease in serotonin calcium mobilization preincubated for 25 mins followed by serotonin challenge measured for 30 secs by aequorin-derived luminescence assay; type: functional, cell-based
[12] = target: T2, 5-hydroxytryptamine receptor 1A; test: as §1; type: functional, cell-based
[13] = target: T3, 5-hydroxytryptamine receptor 2A; test: Antagonist activity at human 5-HT2A receptor expressed in CHO-K1 cells co-expressing Galpha16 assessed as decrease in serotonin calcium mobilization preincubated for 30 mins followed by serotonin challenge measured for 30 secs by aequorin-derived luminescence assay; type: functional, cell-based
[14] = target: T4, 5-hydroxytryptamine receptor 7; test: Agonist activity at human 5-HT7 receptor expressed in CHO-K1 cells assessed as increase in serotonin-induced cAMP level after 1 hr by TR-FRET assay relative to serotonin; type: functional, cell-based
[15] = target: T4, 5-hydroxytryptamine receptor 7; test: Antagonist activity at human 5-HT7 receptor expressed in CHO-K1 cells assessed as decrease in serotonin-induced cAMP level after 1 hr by TR-FRET assay relative to control; type: functional, cell-based
[16] = target: T4, 5-hydroxytryptamine receptor 7; test: Antagonist activity at human 5-HT7 receptor expressed in CHO-K1 cells assessed as decrease in serotonin-induced cAMP level after 1 hr by TR-FRET assay; type: functional, cell-based
[17] = target: T5, D(2) dopamine receptor; test: Agonist activity at human D2 receptor expressed in CHO-K1 cells co-expressing Galphaqi5 assessed as increase apomorphine-induced calcium mobilization measured for 30 secs by aequorin-derived luminescence assay relative to apomorphine; type: functional, cell-based
[18] = target: T5, D(2) dopamine receptor; test: Antagonist activity at human D2 receptor expressed in CHO-K1 cells co-expressing Galphaqi5 assessed as decrease in apomorphine-induced calcium mobilization preincubated for 30 mins followed by apomorphine challenge measured for 30 secs by aequorin-derived luminescence assay; type: functional, cell-based
[19] = test system: Mus musculus; test: Antidepressant-like activity in Albino Swiss CD-1 mouse assessed as immobility time at 5 mg/kg, ip administered 30 mins prior to test measured for last 4 mins of 6 mins observation by forced swim test (reference value: 153.9 to 201.9 secs); type: functional
[20] = test system: Mus musculus; test: Antidepressant-like activity in Albino Swiss CD-1 mouse assessed as immobility time at 10 mg/kg, ip administered 30 mins prior to test measured for last 4 mins of 6 mins observation by forced swim test (reference value: 153.9 to 201.9 secs); type: functional
[21] = test system: Mus musculus; test: Antidepressant-like activity in Albino Swiss CD-1 mouse assessed as immobility time at 20 mg/kg, ip administered 30 mins prior to test measured for last 4 mins of 6 mins observation by forced swim test (reference value: 153.9 to 201.9 secs); type: functional
[22] = test system: Mus musculus; test: Anxiolytic-like activity in Albino Swiss CD-1 mouse assessed as increase in number of punished crossings at 2.5 mg/kg, ip administered for 30 mins prior to test measured for 1 min by four-plate test; type: functional, organism-based
Summary of the method: (§2)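 Four-plate test in mice, i.p., 30 min before test; vehicle 0.9% NaCl; doses 1.25–10 mg/kg; number of punished crossings counted; mean ± SEM, n = 8–10 mice per group; ANOVA F statistics.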

[23] = test system: Mus musculus; test: Anxiolytic-like activity in Albino Swiss CD-1 mouse assessed as increase in number of punished crossings at 5 mg/kg, ip administered for 30 mins prior to test measured for 1 min by four-plate test; type: functional, organism-based; summary of the method: as §2
[24] = test system: Mus musculus; test: Toxicity in Albino Swiss CD-1 mouse assessed as death at 20 to 40 mg/kg, ip; type: organism-based; details: in vivo
Summary of the method: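 Deaths counted in mice during maximal electroshock (MES) seizure testing after i.p. dosing, 6 mice per dose (3 or 1 at some top doses); recorded as number dead/number tested alongside protection and rotarod motor impairment (10 rpm); untreated control group included.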

[25] = test system: Mus musculus; test: Anticonvulsant activity in ip dosed Albino Swiss CD-1 mouse assessed as dose required to protect against 50 Hz current-induced seizure; type: functional; details: Swiss CD-1, ip
[26] = Neurotoxicity in ip dosed Albino Swiss CD-1 mouse assessed as minimum dose required to induce motor impairment treated 30 mins prior to test by rotarod test; type: toxicity, organism-based; details: in vivo
[27] = Protection index, ratio of TD50 for motor impairment in ip dosed Swiss albino CD-1 mouse to ED50 for protection against 50 Hz current-induced seizures in ip dosed Swiss albino CD-1 mouse; type: toxicity, organism-based, Swiss CD-1; details: in vivo, read-out: Ratio TD50/ED50
[28] = test system: Mus musculus; test: Toxicity in Albino Swiss CD-1 mouse assessed as effect on locomotory activity at 1.25 to 5 mg/kg, ip administered for 30 mins prior to test measured for 1 min; type: organism-based; details: in vivo

T5 sequence (P14416 whole entry): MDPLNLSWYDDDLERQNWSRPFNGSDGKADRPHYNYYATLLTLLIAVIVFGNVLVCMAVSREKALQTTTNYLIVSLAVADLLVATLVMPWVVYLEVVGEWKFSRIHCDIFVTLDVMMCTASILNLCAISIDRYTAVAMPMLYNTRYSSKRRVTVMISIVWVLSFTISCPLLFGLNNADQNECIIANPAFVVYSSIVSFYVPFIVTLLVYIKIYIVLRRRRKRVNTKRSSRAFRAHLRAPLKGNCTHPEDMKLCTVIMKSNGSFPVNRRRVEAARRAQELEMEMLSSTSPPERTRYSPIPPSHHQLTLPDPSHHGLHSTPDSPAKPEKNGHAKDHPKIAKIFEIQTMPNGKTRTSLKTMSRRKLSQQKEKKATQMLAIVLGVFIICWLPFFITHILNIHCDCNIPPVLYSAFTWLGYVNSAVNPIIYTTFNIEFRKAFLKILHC
T4 sequence (P34969 whole entry): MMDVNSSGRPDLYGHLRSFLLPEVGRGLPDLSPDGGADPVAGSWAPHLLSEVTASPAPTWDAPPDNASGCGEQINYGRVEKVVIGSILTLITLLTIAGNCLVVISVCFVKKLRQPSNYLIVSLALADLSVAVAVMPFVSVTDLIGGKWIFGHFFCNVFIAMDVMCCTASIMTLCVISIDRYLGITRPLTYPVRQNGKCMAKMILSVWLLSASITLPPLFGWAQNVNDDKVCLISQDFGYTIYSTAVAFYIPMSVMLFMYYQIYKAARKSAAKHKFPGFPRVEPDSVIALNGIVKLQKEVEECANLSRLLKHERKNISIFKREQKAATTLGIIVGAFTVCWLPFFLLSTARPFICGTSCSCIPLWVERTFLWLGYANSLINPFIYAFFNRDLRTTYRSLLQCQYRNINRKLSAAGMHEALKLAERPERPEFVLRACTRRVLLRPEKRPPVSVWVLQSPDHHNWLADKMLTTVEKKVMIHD
T3 sequence (P28223 whole entry): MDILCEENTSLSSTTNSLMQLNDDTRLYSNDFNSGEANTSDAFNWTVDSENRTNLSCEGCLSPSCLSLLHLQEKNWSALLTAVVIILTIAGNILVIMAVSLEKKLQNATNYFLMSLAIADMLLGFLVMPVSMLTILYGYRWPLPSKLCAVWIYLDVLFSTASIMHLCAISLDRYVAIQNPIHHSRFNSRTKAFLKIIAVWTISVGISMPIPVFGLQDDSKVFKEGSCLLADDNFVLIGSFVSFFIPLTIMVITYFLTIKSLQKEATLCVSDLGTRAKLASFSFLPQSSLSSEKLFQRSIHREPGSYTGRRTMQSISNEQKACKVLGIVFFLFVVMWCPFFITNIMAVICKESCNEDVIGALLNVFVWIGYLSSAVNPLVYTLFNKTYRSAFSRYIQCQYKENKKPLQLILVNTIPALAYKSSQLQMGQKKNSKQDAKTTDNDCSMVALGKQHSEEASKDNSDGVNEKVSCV
5-hydroxytryptamine receptor 6, sequence (P50406 whole entry): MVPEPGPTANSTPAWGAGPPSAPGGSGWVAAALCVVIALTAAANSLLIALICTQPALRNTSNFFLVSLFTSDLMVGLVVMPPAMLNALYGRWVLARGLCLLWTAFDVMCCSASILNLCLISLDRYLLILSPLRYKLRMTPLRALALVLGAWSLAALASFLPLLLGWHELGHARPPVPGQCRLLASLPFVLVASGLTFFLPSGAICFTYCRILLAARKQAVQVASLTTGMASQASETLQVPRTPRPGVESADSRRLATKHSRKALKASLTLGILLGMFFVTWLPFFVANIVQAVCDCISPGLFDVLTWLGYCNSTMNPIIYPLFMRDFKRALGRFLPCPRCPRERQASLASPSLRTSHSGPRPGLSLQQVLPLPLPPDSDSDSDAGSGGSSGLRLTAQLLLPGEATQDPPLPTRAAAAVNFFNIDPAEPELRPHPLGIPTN

COc1ccccc1N1CCN(CCCNc2cc(=O)n(C)c(=O)n2C)CC1
Ki [1]: 127.9 nM | Ki [2]: 213 nM

COc1ccccc1N1CCN(CCOCCOc2c(C)cc(C)cc2C)CC1.Cl.Cl
Ki [3]: 5 nM | Ki [4]: 245 nM | Ki [5]: 2430 nM | Ki [6]: 70 nM | Ki [7]: 189 nM | Ki [8]: 15 nM | Emax [9]: 3% | Emax [10]: 20% | Kb [11]: 13.9 nM | IC50 [12]: 56.8 nM | IC50 [13]: 18200 nM | Emax [14]: 11% | Emax [15]: 3% | IC50 [16]: 1840 nM | Kb [16]: 783 nM | Emax [17]: 1% | IC50 [18]: 82 nM | Kb [18]: 24.4 nM | Time [19]: 138.5 s | Time [20]: 131.3 s | Time [21]: 150.6 s | Activity [22]: Active | Activity [23]: Active | Activity [24]: Non-Toxic | ED50 [25]: 26.3 mg/kg | TD50 at 0.5 h [26]: 31.5 mg/kg | selectivity ratio [27]: 1.19 | Activity [28]: Non-Toxic
